Screening data as filed in PubChem.
An excerpt weighted towards active compounds, which were near 1.5% of everything screened.
UBC13 inh: human UBC13 polyubiquitination inhibition. P61088. 0.47% of 330,000 active. UBC13 polyubiquitin chain formation, TR-FRET. inhibition, % at 20 µM; in the data active means inhibition above about 45%, passing the limit was not always enough
UCH37 DUB inh: human UCH37 deubiquitinating enzyme inhibition; Q9Y5K5; purified proteasome/UCH37, Ub-AMC cleavage fluorescence; inhibition, % (no concentration beside the values); 0.33% of 330,000 active; AID 588478;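 active means mean inhibition over replicate wells above about 20%, limit read from the data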;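 further: 0% = compound-free wells with enzyme and 100% = wells lacking proteasome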
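Signal – fluorescence, ex 355 nm, em 460 nm · System – Proteasome-bound UCH37 · Input – 0.15 nM proteasome as dispensed · Timing – 30 min preincubation with enzyme, 25 min cleavage at room temperature · Read-out basis – percent inhibition of cleavage signal versus uninhibited and no-proteasome wells · Medium – Tris-HCl pH 7.4 with ATP-MgCl2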
PREPL inh: inhibitors of human prolyl oligopeptidase-like enzyme PREPL. 0.68% of 320,000 active. recombinant PREPL, fluorescence polarization activity-based probe. inhibition, % at 5.96 µM. AID 2751; in the data active means inhibition above about 43%;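 further: 0% = enzyme with DMSO and 100% = wells lacking enzyme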
Apaf-1 inh: blocks human Apaf-1 apoptosome activity. O14727. reconstituted apoptosome caspase-3 activity, DEVD-Rh110 fluorescence. inhibition, % at 20 µM. 0.71% of 330,000 active. AID 489030; active means inhibition of at least 40% at 20 µM;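 further: plate controls were DMSO wells for no effect and DEVD-CHO caspase inhibitor wells for full effect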
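Material: cell-free apoptosome with Apaf-1, procaspase-3 and caspase-9; Buffer or medium: Hepes pH 7.5 with detergent and BSA; Reagent: cytochrome c trigger plus (Z-DEVD)2-Rh110 caspase-3 substrate; Times: compound with Apaf-1, dATP, procaspase-3 30 min, then 50 min reaction, room temperature; Technique: Rh110 fluorescence intensity.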
Apaf-1 inh conf: Apaf-1 inhibition, single-dose confirmed; shares compounds with Apaf-1 inh; reconstituted apoptosome, caspase-3 DEVD-Rh110 fluorescence; inhibition, % at 20 µM; 25% of 1,800 active; AID 504614;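 active means mean inhibition of at least 40% at 20 µM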;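 further: plate controls were DMSO wells for no effect and DEVD-CHO caspase inhibitor control wells for full effect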
Rh110 interf inh: counter-screen for Apaf-1 inhibitors: fluorescence interference | shares compounds with Apaf-1 inh | activation (fluorescence interference), % at 20 µM | Rh110 fluorescence interference, quenched caspase reaction | 1,800 tested, under 10 active | AID 504615;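 active means signal rise of 40% or more at 20 µM, treated as a fluorescence artifact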
Apaf1 inh interf: shows fluorescence interference in the Apaf-1 inhibitor assay format. fluorescence interference counterscreen, Apaf-1 assay format. 460 tested, under 10 active. AID 588538. IC50, µM. shares compounds with Apaf-1 inh; call rule not given here
* = called active by the depositor.

How did COC(=O)c1cn(S(=O)(=O)c2ccccc2)c2ccccc12 do in these assays?
UBC13 inh: 29; UCH37 DUB inh: 0; PREPL inh: -2; Apaf-1 inh: 13

How did Cc1nn(-c2ccccc2)c(C)c1CN(C)C(=O)c1ccc(S(=O)(=O)NCc2ccco2)cc1 do in these assays?
UBC13 inh: 1; UCH37 DUB inh: -2; PREPL inh: 21; Apaf-1 inh: 49*; Apaf-1 inh conf: 14; Rh110 interf inh: 2

Results for CCOc1cccc(-c2nnc3n2N=C(c2cc(OC)ccc2OC)CS3)c1 ?
UBC13 inh: 3; UCH37 DUB inh: -1; PREPL inh: -24; Apaf-1 inh: 22

How did Cc1ccc(O)c(CNc2ccccn2)c1 do in these assays?
UBC13 inh: 4; UCH37 DUB inh: -1; PREPL inh: -8; Apaf-1 inh: 11

What do the screens show for `COc1cccc(NC(=O)c2cc3cccc(OC)c3o/c2=N\O)c1`?
UBC13 inh: 0; PREPL inh: 27; Apaf-1 inh: -3

What do the screens show for `Cc1ccc(N(CC(=O)N/N=C/c2ccc(OC3CSC3)cc2)S(=O)(=O)c2ccccc2)c(C)c1`?
UBC13 inh: -18; PREPL inh: -11; Apaf-1 inh: 63*; Apaf-1 inh conf: 18; Rh110 interf inh: 0

How did CCCN(CC(=O)Nc1ccccc1C)C(=O)c1sc2ccccc2c1Cl do in these assays?
UBC13 inh: 30; UCH37 DUB inh: 3; PREPL inh: -28; Apaf-1 inh: 61*; Apaf-1 inh conf: 44*; Rh110 interf inh: 12; Apaf1 inh interf: >100

Results for O=C(Nc1ccc(Cl)cn1)C1CCCN1S(=O)(=O)c1ccccc1 (stereo not drawn) ?
UBC13 inh: 5; UCH37 DUB inh: 6; PREPL inh: 0; Apaf-1 inh: -7

What do the screens show for `CCOc1cc(/C=C2/C(=O)N(c3ccccc3)N=C2C)ccc1OC(=O)c1cccs1`?
UBC13 inh: -67; UCH37 DUB inh: 7; PREPL inh: 54*; Apaf-1 inh: 69*; Apaf-1 inh conf: 33; Rh110 interf inh: 4

How did Cc1cccc(C(=O)NN=Cc2coc3ccccc3c2=O)c1 do in these assays?
UCH37 DUB inh: -30

How did O=C1C(NS(=O)(=O)c2cccs2)=C(N2CCN(Cc3ccccc3)CC2)C(=O)c2ccccc21 do in these assays?
UBC13 inh: -45; UCH37 DUB inh: 5; PREPL inh: 13; Apaf-1 inh: 51*; Apaf-1 inh conf: 37; Rh110 interf inh: 12

What do the screens show for `CCOC(=O)c1c(CN(C)C)n(C)c2c(O)c(N=NC(N)=O)c3ccc(Br)cc3c12`?
UBC13 inh: -29; UCH37 DUB inh: 52*; PREPL inh: 16; Apaf-1 inh: 95*; Apaf-1 inh conf: 53*; Rh110 interf inh: 15; Apaf1 inh interf: >100

How did COc1ccc(C(=O)Oc2cc(C=NNC(N)=S)ccc2OC)cc1 do in these assays?
UCH37 DUB inh: 7

Results for COc1ccc2c(c1)CCc1sc(NC(=O)c3ccc(C)cc3)nc1-2 ?
UBC13 inh: 10; UCH37 DUB inh: 0; PREPL inh: 17; Apaf-1 inh: 4

Results for COc1cc(NCCCC(C)N)c2ncccc2c1 (stereo not drawn) ?
UCH37 DUB inh: -1

What do the screens show for `CCCCCCOC(=O)C(C#N)c1nc2ccccc2nc1N1CCN(CC)CC1` (stereo not drawn)?
UBC13 inh: 15; UCH37 DUB inh: -8; PREPL inh: 17; Apaf-1 inh: 42*; Apaf-1 inh conf: 28; Rh110 interf inh: 10

How did COc1cc(-c2nc3ccccn3c2N=Cc2cccc(F)c2)ccc1O do in these assays?
UCH37 DUB inh: -42

What do the screens show for `Cc1ccc2c(c1)c1cccc3c1n2CCN3CCC(N)=O`?
UBC13 inh: -1; UCH37 DUB inh: -127; PREPL inh: 30; Apaf-1 inh: 51*; Apaf-1 inh conf: 22; Rh110 interf inh: 11

Results for O=C(OCc1nc2ccccc2s1)c1ccc([N+](=O)[O-])o1 ?
UBC13 inh: -9; UCH37 DUB inh: 4; PREPL inh: -28; Apaf-1 inh: 69*; Apaf-1 inh conf: 15; Rh110 interf inh: 7

What do the screens show for `CCOC(=O)C(CCC[N+](C)(CC)CC)=NO`?
UCH37 DUB inh: 3

What do the screens show for `CC(=O)Oc1cccc(C=NNC(=O)C(=O)NN=Cc2cccc(OC(C)=O)c2)c1`?
UCH37 DUB inh: 3
